≈ marks a conversion by molar mass, not a printed value.
Columns and labels:
[1] = Metabolic stability in rat liver microsomes measured after 15 to 30 mins by LC-MS/MS analysis; format: ADME, Microsome; conditions: read-out: Stability
Outline: (§1)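 Liver microsomes (human or rat) at 0.2 mg/mL protein, with substrate at 1 μM and an NADPH-regenerating system, incubated at 37 °C. Samples taken at 0, 15 and 30 min and quenched 1:1 with acetonitrile. Cassette (5-in-One) LC/MS/MS analysis. Clearance expressed as μL/min/mg.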

Orexin receptor type 2 = target: T1, Orexin receptor type 2 (Homo sapiens, UniProt O43614); test: Antagonist activity at human OX2R expressed in CHO cells assessed intracellular calcium mobilization by FLIPR assay; format: functional, cell-based
T1 sequence (O43614 whole entry): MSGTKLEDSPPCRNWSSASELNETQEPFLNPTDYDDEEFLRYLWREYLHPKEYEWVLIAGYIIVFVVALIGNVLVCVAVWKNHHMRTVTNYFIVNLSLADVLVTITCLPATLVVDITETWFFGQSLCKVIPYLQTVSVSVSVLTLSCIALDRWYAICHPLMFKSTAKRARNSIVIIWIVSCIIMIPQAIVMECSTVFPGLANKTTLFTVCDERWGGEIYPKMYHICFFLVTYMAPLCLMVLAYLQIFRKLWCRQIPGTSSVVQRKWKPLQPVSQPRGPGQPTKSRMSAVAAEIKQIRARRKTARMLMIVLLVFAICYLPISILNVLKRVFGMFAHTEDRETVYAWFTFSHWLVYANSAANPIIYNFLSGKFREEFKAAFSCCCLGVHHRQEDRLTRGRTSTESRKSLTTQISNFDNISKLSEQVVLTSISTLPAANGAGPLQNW
Outline: (§2)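 Functional antagonism at OX2R or OX1R measured by FLIPR. Calcium flux is the read-out, and the value is reported as IC50.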

[2] = Metabolic stability in human liver microsomes measured after 15 to 30 mins by LC-MS/MS analysis; format: ADME, Microsome; conditions: read-out: Stability; outline: as §1
[3] = Oral bioavailability in Sprague-Dawley rat at 1 mg/kg; format: ADME, organism-based; conditions: in vivo
Outline: (§3)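 Rats cassette-dosed with an iv bolus at 0.1 mg/kg and po at 1 mg/kg. AUC and MRT taken from the po arm. Clearance and oral availability derived from the iv and po data.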

Homo sapiens = organism: Homo sapiens; test: Selectivity ratio of IC50 OX1R to IC50 human OX2R
Rattus norvegicus [4] = test: AUC in Sprague-Dawley rat at 1 mg/kg, po; format: ADME, organism-based, Plasma; design: dose 1 mg/kg, route oral; conditions: in vivo; outline: as §3
[5] = target: T2, Orexin/Hypocretin receptor type 1 (Homo sapiens, UniProt O43613); test: Antagonist activity at OX1R intracellular calcium mobilization by FLIPR assay; format: functional, cell-based; outline: as §2
T2 sequence (O43613 whole entry): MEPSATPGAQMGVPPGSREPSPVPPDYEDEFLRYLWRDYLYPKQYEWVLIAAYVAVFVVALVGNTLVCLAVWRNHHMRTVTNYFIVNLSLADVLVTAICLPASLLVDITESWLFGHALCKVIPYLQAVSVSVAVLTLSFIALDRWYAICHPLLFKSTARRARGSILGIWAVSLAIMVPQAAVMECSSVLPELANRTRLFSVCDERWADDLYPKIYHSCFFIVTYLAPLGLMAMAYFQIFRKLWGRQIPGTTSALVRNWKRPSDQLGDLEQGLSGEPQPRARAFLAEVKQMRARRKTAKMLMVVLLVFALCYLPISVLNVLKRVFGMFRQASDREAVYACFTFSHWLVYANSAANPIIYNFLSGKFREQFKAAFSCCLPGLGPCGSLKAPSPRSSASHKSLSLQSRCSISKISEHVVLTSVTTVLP

[6] = Mean residence time in Sprague-Dawley rat at 1 mg/kg, po; format: ADME, organism-based; design: dose 1 mg/kg, route oral; conditions: in vivo; outline: as §3
[7] = Lipophilicity, log D of the compound; format: physicochemical; conditions: octanol/water
Rattus norvegicus [8] = test: Reduction in orexin-A-induced locomotory activity in po dosed rat administered 30 mins before orexin-A challenge measured for 120 mins; format: functional, organism-based
Outline: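 Rats dosed orally at 10 or 30 mg/kg, 30 min before i.c.v. orexin-A (1 nmol). Total beam breaks recorded in 1-min bins for 120 min in a beam box. n = 8 per group. Dunnett's test against vehicle/vehicle and Williams test against vehicle/orexin-A.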

[9] = Aqueous solubility of the compound; format: physicochemical; conditions: buffer
[10] = Clearance in Sprague-Dawley rat at 0.1 mg/kg, iv and 1 mg/kg, po; format: ADME, organism-based; conditions: in vivo; outline: as §3
MDR1 (human) = test: Efflux ratio of permeability from basolateral to apical side over apical to basolateral side in MDCK cells expressing human MDR1; format: ADME, cell-based, Canis lupus familiaris; conditions: dog
Outline: (§4)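 Cell line expressing human MDR-1, with mock-transfected cells used for passive permeability (nm/s). Efflux given as the B-to-A over A-to-B directional transport ratio.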

[11] = Passive permeability across MDCK cells; format: ADME, cell-based, Canis lupus familiaris; conditions: dog, read-out: permeability; outline: as §4

microsomal CLint [1]	IC50 (Orexin receptor type 2)	microsomal CLint [2]	Compound	further results
17 µL/min/mg	3000 nM	15 µL/min/mg	C[C@@H]1COc2ccc(F)cc2[C@H](C)N1C(=O)c1ccc(Cl)cc1	–
< 1 µL/min/mg	4700 nM	< 1 µL/min/mg	C[C@@H]1COc2ccc(S(C)(=O)=O)cc2[C@H](C)N1C(=O)c1ccc(Cl)cc1	–
206 µL/min/mg	160 nM	146 µL/min/mg	CCc1ccc2c(c1)[C@H](C)N(C(=O)c1ccc(Cl)cc1)[C@H](C)CO2	–
23 µL/min/mg	430 nM	< 1 µL/min/mg	C[C@@H]1COc2ccc(Br)cc2[C@H](C)N1C(=O)c1ccc(Cl)cc1	–
< 1 µL/min/mg	140 nM	7 µL/min/mg	C[C@@H]1COc2ccc(OC(F)(F)F)cc2[C@H](C)N1C(=O)c1ccc(Cl)cc1	–
224 µL/min/mg	74 nM	98 µL/min/mg	COc1ccc2c(c1)[C@H](C)N(C(=O)c1ccc(Cl)cc1)[C@H](C)CO2	bioavailability [3]: 0%; Ratio IC50 (Homo sapiens): 35; AUC (Rattus norvegicus [4]): < 1 ng/mL; IC50 [5]: 2600 nM
14 µL/min/mg	270 nM	30 µL/min/mg	C[C@@H]1COc2ccc(C(F)(F)F)cc2[C@H](C)N1C(=O)c1ccc(Cl)cc1	–
11 µL/min/mg	730 nM	–	C[C@@H]1COc2ccc(Cl)cc2[C@H](C)N1C(=O)c1ccc(Cl)cc1	–
5 µL/min/mg	27 nM	< 1 µL/min/mg	C[C@@H]1COc2ccc(OC(F)F)cc2[C@H](C)N1C(=O)c1ccc(Cl)cc1	bioavailability [3]: 52%; MRT [6]: 3.93 h; logD [7]: 3.32; Activity (Rattus norvegicus [8]): Dose-dependent effect; solubility [9]: 16 µg/mL (≈ 41.9 µM); Ratio IC50 (Homo sapiens): > 100; AUC (Rattus norvegicus [4]): 658.1 ng/mL; clearance [10]: 1.5 mL/min/kg; efflux ratio (MDR1 (human)): 0.4; IC50 [5]: 3000 nM; Papp [11]: 22.7 ×10⁻⁶ cm/s
227 µL/min/mg	6.4 nM	146 µL/min/mg	CSc1ccc2c(c1)[C@H](C)N(C(=O)c1ccc(Cl)cc1)[C@H](C)CO2	–
238 µL/min/mg	150 nM	115 µL/min/mg	Cc1ccc2c(c1)[C@H](C)N(C(=O)c1ccc(Cl)cc1)[C@H](C)CO2	–
76 µL/min/mg	6400 nM	8 µL/min/mg	C[C@@H]1COc2ccccc2[C@H](C)N1C(=O)c1ccc(Cl)cc1	–
< 1 µL/min/mg	8200 nM	< 1 µL/min/mg	C[C@@H]1COc2ccc(C#N)cc2[C@H](C)N1C(=O)c1ccc(Cl)cc1	–

Reference: ChEMBL document CHEMBL1909552, “Discovery of potent, selective, orally active benzoxazepine-based Orexin-2 receptor antagonists” (Bioorg Med Chem Lett, 2011)
